Ki and EC50 data for six compounds are collected here from ChEMBL document CHEMBL1134627, “Synthesis of novel, potent, diol-based HIV-1 protease inhibitors via intermolecular pinacol homocoupling of (2S)-2-benzyloxymethyl-4-phenylbutanal” (J Med Chem, 2001).

For assay [1], the target named is Human immunodeficiency virus type 1 protease (Human immunodeficiency virus 1, UniProt Q72874). Put plainly: Inhibitory activity against HIV-1 protease (Escherichia coli). An outline of the steps: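 Recombinant HIV-1 protease, cloned and expressed in E. coli. Ki values were determined with a fluorometric assay.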
Assay [2] deals with MT4. Put plainly: Inhibitory activity against MT-4 cells. The note with it: Homo sapiens, read-out: ED50 (the source's name). It counts as functional. An outline of the steps: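 HIV-induced cytopathic effect measured in MT-4 cells, with cell viability read out using the vital dye XTT. ED50 was calculated from the percent cytoprotection for each compound.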
Assay [3] has as its system MT4. Put plainly: Inhibitory activity against MT-4 cells, in the presence of human serum. It counts as functional. Particulars: read-out: ED50 (the source's name). An outline of the steps: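 HIV cytopathic assay in MT-4 cells run in the presence of 40% human serum, with viability read out using the vital dye XTT. ED50 was calculated from the percent cytoprotection.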

pEC50, pKi: −log10 of the molar value.

The pKi is −log10 of the Ki, conventionally taken in molar units. A higher pKi goes with a low Ki.

The compound `O=C(NC1c2ccccc2C[C@H]1O)[C@H](OCc1ccccc1)[C@H](O)[C@@H](O)[C@@H](OCc1ccccc1)C(=O)N[C@H]1c2ccccc2C[C@H]1O` (some centres not stated) showed a negative-log Ki (pKi) in assay [1] of 9.22. Moreover, the pEC50 in assay [2] is 7.02; in assay [3] it was 5.82.

`O=C(NC1c2ccccc2C[C@H]1O)[C@H](CCc1ccccc1)[C@@H](O)[C@H](O)[C@@H](CCc1ccccc1)C(=O)N[C@H]1c2ccccc2C[C@H]1O` (some centres not stated) had a negative-log Ki (pKi) in assay [1] of 8.96. Besides, the pEC50 in assay [2] was 7.03; in assay [3], 6.41.

As to `CNC(=O)[C@@H](NC(=O)[C@H](OCc1ccccc1)[C@H](O)[C@@H](O)[C@@H](OCc1ccccc1)C(=O)N[C@H](C(=O)NC)C(C)C)C(C)C`, the results for the pEC50 in assay [2] and in assay [3] were 5.89 and 4.47, respectively.

Turning to `CNC(=O)[C@@H](NC(=O)[C@H](CCc1ccccc1)[C@@H](O)[C@H](O)[C@@H](CCc1ccccc1)C(=O)N[C@H](C(=O)NC)C(C)C)C(C)C`, the pKi in assay [1] was 9.40. Besides, the pEC50 in assay [2] is 5.72; in assay [3], 5.85.

In assay [1], `O=C(NC1c2ccccc2C[C@H]1O)[C@H](CCc1ccccc1)[C@H](O)[C@H](O)[C@@H](CCc1ccccc1)C(=O)N[C@H]1c2ccccc2C[C@H]1O` (some centres not stated) had a pKi of 7.55. Also, the pEC50 was under 5.00 in assay [2] and 4.82 in assay [3].

In assay [1], `CNC(=O)[C@@H](NC(=O)[C@H](CCc1ccccc1)[C@H](O)[C@H](O)[C@@H](CCc1ccccc1)C(=O)N[C@H](C(=O)NC)C(C)C)C(C)C` showed a negative-log Ki (pKi) of 6.95. Further, the pEC50 in assay [2] and in assay [3] was under 5.00 each time.
